In brackets after ≈: the same amount, converted by molar mass.
Experiments:
Type in all cases: functional
Escherichia coli = assay: In vitro minimum inhibitory concentration against Escherichia coli SKF 12140
Streptococcus pyogenes [1] = assay: Subcutaneously administration into mice infected with Streptococcus pyogenes C 203; settings: sc
In short: (§1)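 Mice (five per treatment group, five groups) infected intraperitoneally with about 10⁵ cells of Strep. pyogenes C 203, about 100× the LD50. ED50 (mg/kg) was calculated from the percentage of mice surviving at each dose on day 7.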

Pseudomonas aeruginosa = assay: In vitro minimum inhibitory concentration against Pseudomonas aeruginosa ATCC 10145
[2] = test system: Staphylococcus epidermidis; assay: In vitro minimum inhibitory concentration against Staphylococcus epidermis ATCC 12228
Staphylococcus aureus = assay: In vitro minimum inhibitory concentration against Staphylococcus aureus Tour
Streptococcus pneumoniae = assay: In vitro minimum inhibitory concentration against Streptococcus pneumoniae UC41
Streptococcus pyogenes [3] = assay: In vitro minimum inhibitory concentration against Streptococcus pyogenes C 203
Enterococcus faecalis = assay: In vitro minimum inhibitory concentration against Streptococcus faecalis ATCC 7080
Proteus vulgaris = assay: In vitro minimum inhibitory concentration against Proteus vulgaris X 19 ATCC 881
Streptococcus pyogenes [4] = assay: In vivo effective dose given perorally to mice infected with Streptococcus pyogenes C 203; settings: po; in short: as §1
[5] = test system: Staphylococcus haemolyticus; assay: In vitro minimum inhibitory concentration against Staphylococcus hemolyticus 602 cell line; settings: strain 602

SMILES | MIC (Escherichia coli) | ED50 (Streptococcus pyogenes [1]) | MIC (Pseudomonas aeruginosa) | MIC [2] | MIC (Staphylococcus aureus) | MIC (Streptococcus pneumoniae) | MIC (Streptococcus pyogenes [3]) | MIC (Enterococcus faecalis) | MIC (Proteus vulgaris) | ED50 (Streptococcus pyogenes [4]) | MIC [5]
CCN(CC)CCCNC(=O)[C@H]1NC(=O)[C@H]2NC(=O)[C@H](NC(=O)[C@@H]3NC(=O)[C@H]4NC(=O)[C@@H](Cc5ccc(c(Cl)c5)Oc5cc3cc(c5O)Oc3ccc(cc3Cl)[C@H]2O)NC(=O)[C@H](N)c2ccc(O)c(c2)Oc2cc(O)cc4c2)c2ccc(O)c(c2)-c2c(O)cc(O)cc21 | 8 µg/mL (≈ 6.1 µM) | 0.18 mg/kg | 32 µg/mL (≈ 24.4 µM) | 0.03 µg/mL (≈ 0.0229 µM) | 0.12 µg/mL (≈ 0.0915 µM) | 0.12 µg/mL (≈ 0.0915 µM) | 0.06 µg/mL (≈ 0.0458 µM) | 0.12 µg/mL (≈ 0.0915 µM) | 32 µg/mL (≈ 24.4 µM) | – | –
CCCCN(CCCC)CCCNC(=O)[C@H]1NC(=O)[C@H]2NC(=O)[C@H](NC(=O)[C@@H]3NC(=O)[C@H]4NC(=O)[C@@H](Cc5ccc(c(Cl)c5)Oc5cc3cc(c5O)Oc3ccc(cc3Cl)[C@H]2O)NC(=O)[C@H](N)c2ccc(O)c(c2)Oc2cc(O)cc4c2)c2ccc(O)c(c2)-c2c(O)cc(O)cc21 | 8 µg/mL (≈ 5.85 µM) | 0.72 mg/kg | 64 µg/mL (≈ 46.8 µM) | 0.06 µg/mL (≈ 0.0439 µM) | 0.12 µg/mL (≈ 0.0878 µM) | 0.12 µg/mL (≈ 0.0878 µM) | 0.06 µg/mL (≈ 0.0439 µM) | 0.12 µg/mL (≈ 0.0878 µM) | 32 µg/mL (≈ 23.4 µM) | – | –
N[C@H]1C(=O)N[C@@H]2Cc3ccc(c(Cl)c3)Oc3cc4cc(c3O)Oc3ccc(cc3Cl)[C@@H](O)[C@@H]3NC(=O)[C@H](NC(=O)[C@@H]4NC(=O)[C@@H](NC2=O)c2cc(O)cc(c2)Oc2cc1ccc2O)c1ccc(O)c(c1)-c1c(O)cc(O)cc1[C@@H](C(=O)NCCN1CCOCC1)NC3=O | 16 µg/mL (≈ 12.2 µM) | 2.2 mg/kg | 64 µg/mL (≈ 48.8 µM) | 0.016 µg/mL (≈ 0.0122 µM) | 0.06 µg/mL (≈ 0.0458 µM) | 0.12 µg/mL (≈ 0.0915 µM) | 0.12 µg/mL (≈ 0.0915 µM) | 0.12 µg/mL (≈ 0.0915 µM) | 128 µg/mL (≈ 97.6 µM) | – | –
CCNCCCNC(=O)[C@H]1NC(=O)[C@H]2NC(=O)[C@H](NC(=O)[C@@H]3NC(=O)[C@H]4NC(=O)[C@@H](Cc5ccc(c(Cl)c5)Oc5cc3cc(c5O[C@@H]3O[C@@H](CO)[C@@H](O)[C@H](O)[C@@H]3NC(=O)CCCCCCC(C)C)Oc3ccc(cc3Cl)[C@H]2O[C@@H]2O[C@@H](CO)[C@@H](O)[C@H](O)[C@@H]2NC(C)=O)NC(=O)[C@H](N)c2ccc(O)c(c2)Oc2cc(O)cc4c2)c2ccc(O)c(c2)-c2c(O[C@H]3O[C@H](CO)[C@@H](O)[C@@H](O)[C@@H]3O)cc(O)cc21 | – | 0.1 mg/kg | – | 0.06 µg/mL (≈ 0.0306 µM) | 0.12 µg/mL (≈ 0.0611 µM) | 0.12 µg/mL (≈ 0.0611 µM) | 0.06 µg/mL (≈ 0.0306 µM) | 0.12 µg/mL (≈ 0.0611 µM) | – | 112 mg/kg | 0.12 µg/mL (≈ 0.0611 µM)
CCN(CC)CCCNC(=O)[C@H]1NC(=O)[C@H]2NC(=O)[C@H](NC(=O)[C@@H]3NC(=O)[C@H]4NC(=O)[C@@H](Cc5ccc(c(Cl)c5)Oc5cc3cc(c5O[C@@H]3O[C@@H](CO)[C@@H](O)[C@H](O)[C@@H]3NC(=O)CCCCCCC(C)C)Oc3ccc(cc3Cl)[C@H]2O[C@@H]2O[C@@H](CO)[C@@H](O)[C@H](O)[C@@H]2NC(C)=O)NC(=O)[C@H](N)c2ccc(O)c(c2)Oc2cc(O)cc4c2)c2ccc(O)c(c2)-c2c(O[C@H]3O[C@H](CO)[C@@H](O)[C@@H](O)[C@@H]3O)cc(O)cc21 | – | 0.05 mg/kg | – | 0.12 µg/mL (≈ 0.0602 µM) | 0.12 µg/mL (≈ 0.0602 µM) | 0.06 µg/mL (≈ 0.0301 µM) | 0.06 µg/mL (≈ 0.0301 µM) | 0.12 µg/mL (≈ 0.0602 µM) | – | 90 mg/kg | 0.12 µg/mL (≈ 0.0602 µM)
CC(=O)N[C@@H]1[C@H](O[C@@H]2c3ccc(c(Cl)c3)Oc3cc4cc(c3O[C@@H]3O[C@@H](CO)[C@@H](O)[C@H](O)[C@@H]3NC(=O)CCCCCCC(C)C)Oc3ccc(cc3Cl)C[C@H]3NC(=O)[C@H](N)c5ccc(O)c(c5)Oc5cc(O)cc(c5)[C@H](NC3=O)C(=O)N[C@H]4C(=O)N[C@H]3C(=O)N[C@@H]2C(=O)N[C@H](C(=O)N(C)CCN(C)C)c2cc(O)cc(O[C@H]4O[C@H](CO)[C@@H](O)[C@@H](O)[C@@H]4O)c2-c2cc3ccc2O)O[C@@H](CO)[C@@H](O)[C@@H]1O | – | 0.15 mg/kg | – | 0.06 µg/mL (≈ 0.0306 µM) | 0.12 µg/mL (≈ 0.0611 µM) | 0.06 µg/mL (≈ 0.0306 µM) | 0.06 µg/mL (≈ 0.0306 µM) | 0.06 µg/mL (≈ 0.0306 µM) | – | 90 mg/kg | 0.25 µg/mL (≈ 0.127 µM)
CC(=O)N[C@@H]1[C@H](O[C@@H]2c3ccc(c(Cl)c3)Oc3cc4cc(c3O[C@@H]3O[C@@H](CO)[C@@H](O)[C@H](O)[C@@H]3NC(=O)CCCCCCC(C)C)Oc3ccc(cc3Cl)C[C@H]3NC(=O)[C@H](N)c5ccc(O)c(c5)Oc5cc(O)cc(c5)[C@H](NC3=O)C(=O)N[C@H]4C(=O)N[C@H]3C(=O)N[C@@H]2C(=O)N[C@H](C(=O)NCCCCN(C)C)c2cc(O)cc(O[C@H]4O[C@H](CO)[C@@H](O)[C@@H](O)[C@@H]4O)c2-c2cc3ccc2O)O[C@@H](CO)[C@@H](O)[C@@H]1O | – | 0.1 mg/kg | – | 0.06 µg/mL (≈ 0.0303 µM) | 0.12 µg/mL (≈ 0.0607 µM) | 0.12 µg/mL (≈ 0.0607 µM) | 0.06 µg/mL (≈ 0.0303 µM) | 0.12 µg/mL (≈ 0.0607 µM) | – | 90 mg/kg | 0.25 µg/mL (≈ 0.126 µM)
CC(=O)N[C@@H]1[C@H](O[C@@H]2c3ccc(c(Cl)c3)Oc3cc4cc(c3O[C@@H]3O[C@@H](CO)[C@@H](O)[C@H](O)[C@@H]3NC(=O)CCCCCCC(C)C)Oc3ccc(cc3Cl)C[C@H]3NC(=O)[C@H](N)c5ccc(O)c(c5)Oc5cc(O)cc(c5)[C@H](NC3=O)C(=O)N[C@H]4C(=O)N[C@H]3C(=O)N[C@@H]2C(=O)N[C@H](C(=O)NCCCN)c2cc(O)cc(O[C@H]4O[C@H](CO)[C@@H](O)[C@@H](O)[C@@H]4O)c2-c2cc3ccc2O)O[C@@H](CO)[C@@H](O)[C@@H]1O | – | 0.08 mg/kg | – | 0.06 µg/mL (≈ 0.031 µM) | 0.12 µg/mL (≈ 0.062 µM) | 0.12 µg/mL (≈ 0.062 µM) | 0.03 µg/mL (≈ 0.0155 µM) | 0.12 µg/mL (≈ 0.062 µM) | – | 89.6 mg/kg | 0.12 µg/mL (≈ 0.062 µM)
CC(=O)N[C@@H]1[C@H](O[C@@H]2c3ccc(c(Cl)c3)Oc3cc4cc(c3O[C@@H]3O[C@@H](CO)[C@@H](O)[C@H](O)[C@@H]3NC(=O)CCCCCCC(C)C)Oc3ccc(cc3Cl)C[C@H]3NC(=O)[C@H](N)c5ccc(O)c(c5)Oc5cc(O)cc(c5)[C@H](NC3=O)C(=O)N[C@H]4C(=O)N[C@H]3C(=O)N[C@@H]2C(=O)N[C@H](C(=O)NCCCCN)c2cc(O)cc(O[C@H]4O[C@H](CO)[C@@H](O)[C@@H](O)[C@@H]4O)c2-c2cc3ccc2O)O[C@@H](CO)[C@@H](O)[C@@H]1O | – | 0.07 mg/kg | – | 0.06 µg/mL (≈ 0.0308 µM) | 0.12 µg/mL (≈ 0.0615 µM) | 0.12 µg/mL (≈ 0.0615 µM) | 0.06 µg/mL (≈ 0.0308 µM) | 0.12 µg/mL (≈ 0.0615 µM) | – | 90 mg/kg | 0.12 µg/mL (≈ 0.0615 µM)
CNCCN(C)C(=O)[C@H]1NC(=O)[C@H]2NC(=O)[C@H](NC(=O)[C@@H]3NC(=O)[C@H]4NC(=O)[C@@H](Cc5ccc(c(Cl)c5)Oc5cc3cc(c5O[C@@H]3O[C@@H](CO)[C@@H](O)[C@H](O)[C@@H]3NC(=O)CCCCCCC(C)C)Oc3ccc(cc3Cl)[C@H]2O[C@@H]2O[C@@H](CO)[C@@H](O)[C@H](O)[C@@H]2NC(C)=O)NC(=O)[C@H](N)c2ccc(O)c(c2)Oc2cc(O)cc4c2)c2ccc(O)c(c2)-c2c(O[C@H]3O[C@H](CO)[C@@H](O)[C@@H](O)[C@@H]3O)cc(O)cc21 | – | 0.1 mg/kg | – | 0.06 µg/mL (≈ 0.0308 µM) | 0.12 µg/mL (≈ 0.0615 µM) | 0.12 µg/mL (≈ 0.0615 µM) | 0.06 µg/mL (≈ 0.0308 µM) | 0.12 µg/mL (≈ 0.0615 µM) | – | 72 mg/kg | 1 µg/mL (≈ 0.513 µM)
CC(=O)N[C@@H]1[C@H](O[C@@H]2c3ccc(c(Cl)c3)Oc3cc4cc(c3O[C@@H]3O[C@@H](CO)[C@@H](O)[C@H](O)[C@@H]3NC(=O)CCCCCCC(C)C)Oc3ccc(cc3Cl)C[C@H]3NC(=O)[C@H](N)c5ccc(O)c(c5)Oc5cc(O)cc(c5)[C@H](NC3=O)C(=O)N[C@H]4C(=O)N[C@H]3C(=O)N[C@@H]2C(=O)N[C@H](C(=O)NCc2ccccn2)c2cc(O)cc(O[C@H]4O[C@H](CO)[C@@H](O)[C@@H](O)[C@@H]4O)c2-c2cc3ccc2O)O[C@@H](CO)[C@@H](O)[C@@H]1O | – | 0.08 mg/kg | – | 0.12 µg/mL (≈ 0.0609 µM) | 0.12 µg/mL (≈ 0.0609 µM) | 0.06 µg/mL (≈ 0.0305 µM) | 0.06 µg/mL (≈ 0.0305 µM) | 0.12 µg/mL (≈ 0.0609 µM) | – | 139 mg/kg | 8 µg/mL (≈ 4.06 µM)
